Activity calls are given as the source filed them. No cut-off for these calls is given here. Where a SMILES comes first, the peptide text is derived from it.

The subject of data set [1] is BJ. The data set is described as follows: Cytotoxicity against human BJ cells assessed as decrease in cell viability at 128 ug/ml after 24 hrs by Alamar blue assay. It counts as cell-based. In short, it runs like this:
(§1)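 Cells treated in 96-well culture plates in triplicate at 128 μg/mL. Viability measured 24 h after treatment with the redox dye Alamar Blue. Fluorescence read at 560/12 nm excitation and 590 nm emission, at time zero and 4 h after dye addition.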
(In general: Alamar Blue is a resazurin reagent that responds to reducing activity.)

Data set [2] concerns Keratinocyte. The experiment in a line: Cytotoxicity against human epidermal keratinocytes assessed as decrease in cell viability at 128 ug/ml after 24 hrs by Alamar blue assay. In outline: as §1
Data set [3] is filed under the species Homo sapiens. The experiment in a line: Cytotoxicity against human HTB-26 cells assessed as decrease in cell viability at 128 ug/ml after 24 hrs by Alamar blue assay. It counts as functional, cell-based. In short, it runs like this:
as §1

Data set [4] relates to MCF7. The data set is described as follows: Cytotoxicity against human MCF7 cells assessed as decrease in cell viability at 128 ug/ml after 24 hrs by Alamar blue assay. It counts as functional, cell-based. In short, it runs like this:
as §1

The subject of data set [5] is Staphylococcus aureus. The experiment in a line: Antimicrobial activity against methicillin-resistant Staphylococcus aureus ATCC 33591 at 128 ug/ml after 22 hrs by micro broth dilution assay. It counts as functional, organism-based. In outline:
(§2)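 CLSI 96-well microbroth dilution, triplicate; tested at 128 μg/mL; strains MRSA ATCC 33591 and VRE E. faecium EF379; optical density read at time zero and after 22 h incubation to give growth inhibition.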
On the technique in general: In broth dilution the organism is exposed to a series of concentrations in liquid medium.

The subject of data set [6] is Enterococcus faecium. The experiment in a line: Antimicrobial activity against vancomycin-resistant Enterococcus faecium EF379 at 128 ug/ml after 22 hrs by micro broth dilution assay. It counts as functional, organism-based. In outline:
as §2

Data set [7] concerns Staphylococcus warneri. The experiment in a line: Antimicrobial activity against Staphylococcus warneri ATCC 17917 at 128 ug/ml after 22 hrs by micro broth dilution assay. It counts as functional, organism-based. In outline:
(§3)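 CLSI-standard 96-well broth microdilution, run in triplicate. Test concentration 128 μg/mL. Optical density read at time zero and at the final time point; growth inhibition calculated from the change after 22 h incubation.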

Data set [8] has as its system Pseudomonas aeruginosa. The experiment in a line: Antimicrobial activity against Pseudomonas aeruginosa ATCC 14210 at 128 ug/ml after 22 hrs by micro broth dilution assay. It counts as functional, organism-based. In short, it runs like this:
as §3

The subject of data set [9] is Candida albicans. The experiment in a line: Antimicrobial activity against Candida albicans ATCC 14035 at 128 ug/ml after 22 hrs by micro broth dilution assay. It counts as functional, organism-based. In outline: as §3

For the compound `CC(C)C[C@@H]1NC(=O)[C@@H](C(C)C)NC(=O)[C@@H](C(C)C)NC(=O)[C@@H](C(C)C)NC(=O)[C@H](Cc2ccccc2)NC(=O)[C@@H](Cc2ccccc2)NC(=O)[C@@H](C(C)C)NC1=O` (HELM PEPTIDE1{F.[dV].[dV].[dV].L.[dV].[dF]}$PEPTIDE1,PEPTIDE1,1:R1-7:R2$$$V2.0), the Activity entry in data set [1] and in [2] was “Non-Toxic” in each case. The result in data set [3], in data set [4], in data set [5], in [6], in data set [7] and in [8] was inactive. Also, in [9], the outcome was inactive.
`CC[C@@H](C)[C@H]1NC(=O)[C@H](Cc2ccccc2)NC(=O)[C@@H]([C@H](C)CC)NC(=O)[C@@H](C(C)C)NC(=O)[C@@H]([C@H](C)CC)NC(=O)[C@H]([C@@H](C)CC)NC(=O)[C@@H](C)NC1=O`: the Activity entry in data set [1] and in data set [2] was “Non-Toxic” in each case. Further, the result in data set [3], in [4], in data set [5], in data set [6], in [7] and in data set [8] was inactive. In addition, in data set [9], the outcome was inactive.
Turning to `CC(C)[C@H]1NC(=O)[C@H](Cc2ccccc2)NC(=O)[C@@H](C(C)C)NC(=O)[C@@H](C(C)C)NC(=O)[C@@H](C(C)C)NC(=O)[C@H](Cc2ccccc2)NC(=O)[C@@H](Cc2ccccc2)NC1=O` (HELM PEPTIDE1{F.[dV].[dF].F.[dV].[dV].[dV]}$PEPTIDE1,PEPTIDE1,1:R1-7:R2$$$V2.0), the Activity entry in data set [1] and in [2] was “Non-Toxic” throughout. Also, the result in data set [3], in data set [4], in data set [5], in data set [6], in data set [7] and in data set [8] was inactive. Also, the outcome in data set [9] was inactive.
For `CC[C@@H](C)[C@H]1NC(=O)[C@@H](C)NC(=O)[C@H](Cc2ccccc2)NC(=O)[C@@H](CC(C)C)NC(=O)[C@@H](C(C)C)NC(=O)[C@H](Cc2ccccc2)NC(=O)[C@@H]([C@H](C)CC)NC1=O` (HELM PEPTIDE1{F.[dA].[dI].[dI].F.[dV].[dL]}$PEPTIDE1,PEPTIDE1,1:R1-7:R2$$$V2.0), the Activity result in [1] and in [2] was “Non-Toxic” in each case. In addition, the result in data set [3], in data set [4], in data set [5], in data set [6], in data set [7] and in data set [8] was inactive. The result in data set [9] was inactive.
